The source made the active and inactive calls. The calls are words filed in the database; no cut-off is given here.

From ChEMBL document CHEMBL1914335, “Identification of a potent and selective σ₁ receptor agonist potentiating NGF-induced neurite outgrowth in PC12 cells” (Bioorg Med Chem, 2011) come the findings set out here.

Experiment [1] can be described thus: Displacement of [3H]-DTG from sigma2 receptor in guinea pig brain membrane after 120 mins by liquid scintillation counting. In kind it is cell membranes, Cavia porcellus. Summed up:
(§1)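 For σ2, membranes (360 µg protein) incubated at rt for 120 min with 3 nM [3H]DTG plus 0.4 µM (+)-SKF10,047, with nine test concentrations in 50 mM Tris-HCl pH 8.0; nonspecific binding with 5 µM DTG. For σ1, 3 nM [3H]-(+)-pentazocine, 150 min at 37 °C, pH 7.4, haloperidol 10 µM. Both read by filtration and scintillation counting; Ki values derived.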
On the technique in general: Displacement assays read how much labelled ligand stays bound in the presence of the test substance.

Experiment [2] addresses Sigma non-opioid intracellular receptor 1 (Cavia porcellus, UniProt Q60492). As to the kind of experiment: Displacement of [3H]-(+)-pentazocine from sigma1 receptor in guinea pig brain membrane after 150 mins by liquid scintillation counting. In kind it is cell membranes. Summed up:
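Membranes (500 µg protein) incubated with 3 nM [3H]-(+)-pentazocine and nine test concentrations in 50 mM Tris-HCl pH 7.4, 150 min at 37 °C. Nonspecific binding defined by 10 µM haloperidol. Samples filtered on PEI-presoaked GF/B filters and counted by liquid scintillation; Ki calculated from these curves.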

Experiment [3] is filed under the species Sus scrofa. As to the kind of experiment: Displacement of [3H]-(+)-MK-801 from NMDA receptor PCP binding site in pig brain cortex assessed as residual binding at 10 uM after 150 mins by scintillation counting. Summed up:
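Pig brain cortex membranes (about 100 µg protein) incubated with 2 nM [3H]-(+)-MK-801 in 5 mM Tris-acetate/1 mM EDTA pH 7.5, 150 min at rt. Nonspecific binding with 10 µM (+)-MK-801. Filtration, then solid scintillator counting. Residual binding measured at 10 µM test compound.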

Experiment [4] deals with Kappa-type opioid receptor (Cavia porcellus) (UniProt P41144). Kind of experiment: Displacement of [3H]-U69593 from kappa opioid receptor in guinea pig brain membrane assessed as residual binding at 1 uM after 150 mins by liquid scintillation counting. In kind it is cell membranes. Summed up:
(§2)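 Guinea pig brain membranes (about 75 µg protein) incubated with 1 nM [3H]-U69,593 in 50 mM Tris, 8 mM MgCl2, pH 7.4, 150 min at 37 °C. Nonspecific binding with 10 µM unlabeled U69,593. Filtration, then solid scintillator counting in triplicate. Residual binding taken at 1 µM; otherwise IC50 from ≥6 concentrations, Ki by Cheng-Prusoff (Kd 0.69 nM).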

Experiment [5] deals with Mu-type opioid receptor (Cavia porcellus) (UniProt P97266). Kind of experiment: Displacement of [3H]-DAMGO from mu opioid receptor in guinea pig brain membrane assessed as residual binding at 1 uM after 150 mins by liquid scintillation counting. In kind it is cell membranes. Summed up: (§3)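 Guinea pig brain membranes (about 75 µg protein) incubated with 1 nM [3H]-DAMGO in 50 mM Tris, 8 mM MgCl2, 400 µM PMSF, pH 7.4, 150 min at 37 °C. Nonspecific binding with 10 µM naloxone. Filtration, then solid scintillator counting in triplicate. Residual binding taken at 1 µM test compound; otherwise IC50 from ≥6 concentrations, Ki by Cheng-Prusoff (Kd 0.57 nM).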

Experiment [6] concerns the target Kappa-type opioid receptor (Cavia porcellus, UniProt P41144). Kind of experiment: Displacement of [3H]-U69593 from kappa opioid receptor in guinea pig brain membrane after 150 mins by liquid scintillation counting. In kind it is cell membranes. A digest of the protocol: as §2
For experiment [7], the species on record is Cavia porcellus. Kind of experiment: Selectivity ratio of Ki for sigma2 receptor in guinea pig brain membrane to Ki for sigma1 receptor in guinea pig brain membrane. The experiment is classed as cell membranes. A digest of the protocol:
as §1

In experiment [8] the target is Mu-type opioid receptor (Cavia porcellus, UniProt P97266). As to the kind of experiment: Displacement of [3H]-DAMGO from mu opioid receptor in guinea pig brain membrane after 150 mins by liquid scintillation counting. The experiment is classed as cell membranes. A digest of the protocol:
as §3

For experiment [9], the target named is Sigma non-opioid intracellular receptor 1 (Rattus norvegicus) (UniProt Q9R0C9). As to the kind of experiment: Agonist activity at sigma1 receptor in rat PC12 cells assessed as cells with increase in NGF-induced neurite outgrowth at 0.01 uM after 5 days by phase contrast microscopy. In kind it is functional, cell-based. The settings on record: PC-12. Summed up: (§4)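 PC12 cells grown at 37 °C, 5% CO2 in RPMI with 5% FBS and 10% horse serum. Replated at 0.25 × 10^4 cells/cm2 on poly-D-lysine glass coverslips. After 24 h, switched to 0.5% HS medium with NGF 2.5 ng/mL ± drug, BD-1063 at 5 µM final where used. After 5 days, fixed in 4% PFA. Cells with ≥1 neurite at least one cell-body diameter long were scored blind by two examiners; ≥3 independent experiments.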

The target is the same in experiment [10]. As to the kind of experiment: Agonist activity at sigma1 receptor in rat PC12 cells assessed as increase of NGF-induced neurite length at 2.5 uM after 5 days by phase contrast microscopy. The experiment is classed as functional, cell-based. The settings on record: PC-12. A digest of the protocol: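 Culture conditions match the neurite-outgrowth note: PC12 cells on poly-D-lysine coverslips with NGF 2.5 ng/mL ± drug for 5 days, BD-1063 at 5 µM final where used. Cells were then fixed in 4% PFA and imaged by phase contrast, six fields per coverslip. Neurite length was traced from cell body to tip, measured blind by two examiners; ≥3 independent experiments; mean ± SEM.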

Experiment [11] has the same target. Kind of experiment: Agonist activity at sigma1 receptor in rat PC12 cells assessed as cells with increase in NGF-induced neurite outgrowth at 2.5 uM after 5 days by phase contrast microscopy. In kind it is functional, cell-based. Conditions: PC-12. A digest of the protocol:
as §4

Sequence of Sigma non-opioid intracellular receptor 1 (Q60492 whole entry): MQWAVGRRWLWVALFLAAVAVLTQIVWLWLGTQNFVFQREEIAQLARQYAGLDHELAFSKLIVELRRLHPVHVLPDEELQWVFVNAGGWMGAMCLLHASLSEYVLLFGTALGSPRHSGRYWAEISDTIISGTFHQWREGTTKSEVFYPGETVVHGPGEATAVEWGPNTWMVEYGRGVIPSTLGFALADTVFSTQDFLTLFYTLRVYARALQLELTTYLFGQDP
Sequence of Sigma non-opioid intracellular receptor 1 (Rattus norvegicus) (Q9R0C9 whole entry): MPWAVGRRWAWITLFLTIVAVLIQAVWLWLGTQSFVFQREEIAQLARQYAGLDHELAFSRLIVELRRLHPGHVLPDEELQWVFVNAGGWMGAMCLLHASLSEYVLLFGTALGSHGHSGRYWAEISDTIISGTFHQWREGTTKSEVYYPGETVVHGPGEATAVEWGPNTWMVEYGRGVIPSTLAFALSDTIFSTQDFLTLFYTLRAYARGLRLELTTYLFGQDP
Sequence of Mu-type opioid receptor (Cavia porcellus) (P97266 whole entry): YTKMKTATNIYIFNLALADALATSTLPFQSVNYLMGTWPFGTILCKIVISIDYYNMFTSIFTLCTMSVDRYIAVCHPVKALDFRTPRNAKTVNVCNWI
Sequence of Mu-type opioid receptor (P97266 whole entry): as above
Sequence of Kappa-type opioid receptor (P41144 whole entry): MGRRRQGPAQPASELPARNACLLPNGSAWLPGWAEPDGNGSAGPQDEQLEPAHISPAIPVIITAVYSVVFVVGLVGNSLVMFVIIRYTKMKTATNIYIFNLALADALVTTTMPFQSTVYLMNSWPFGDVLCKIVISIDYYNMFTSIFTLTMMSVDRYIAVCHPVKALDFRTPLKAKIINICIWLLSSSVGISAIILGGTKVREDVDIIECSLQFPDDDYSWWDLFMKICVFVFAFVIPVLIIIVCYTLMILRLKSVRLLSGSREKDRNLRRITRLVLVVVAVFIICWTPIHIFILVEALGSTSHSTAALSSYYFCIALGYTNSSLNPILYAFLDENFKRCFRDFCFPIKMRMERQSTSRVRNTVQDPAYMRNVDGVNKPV
Sequence of Kappa-type opioid receptor (Cavia porcellus) (P41144 whole entry): as above

For `COc1cccc(/C(C)=C/CN(C)C)c1`, the inhibition constant Ki in experiment [1] and in [2] was > 1000 nM in each case. Besides, the Activity stood at 60% in experiment [3], 5% in [4] and 17% in [5].
For the compound `COc1ccc(/C(C)=C/CN2CCOCC2)cc1`, the Ki in [1] and in experiment [2] was > 1000 nM in each case. For the same compound, the Activity in [3] stood at 10%; in experiment [4], 8%; in [5], 0%.
Turning to `C/C(=C\CN(C)Cc1ccccc1)c1ccccc1`, the Ki (in general, the dissociation constant of the complex between target and ligand, obtained from inhibition or displacement) in [6] is 438 nM; in experiment [1], 61 nM; in experiment [2] it was 92 nM; in [8], 119 nM. Further, in [7], the Ratio Ki is 0.7. The Activity in experiment [3] turned out to be 67%.
For the compound `COc1ccc(/C(C)=C/CN2CCCCC2)cc1`, the Ratio Ki in experiment [7] came to 10.6. The values for the Ki in experiment [1] and in experiment [2] were 149 nM and 14 nM, respectively. Besides, the Activity in [3] was found to be 0%; in experiment [4] it was 14%; in experiment [5], 36%.
Consider `C/C(=C\CN1CCCCC1)c1ccc2ccccc2c1`, for which the Ratio Ki in experiment [7] was 36.2. Also, the values for the Ki in experiment [1] and in [2] were 35.1 nM and 0.97 nM, respectively. Also, the Activity stood at 16% in experiment [3], 44% in experiment [4] and 23% in [5].
`COc1ccc(/C(C)=C/CN2CCC(Cc3ccccc3)CC2)cc1`: the Ki in [6] is 157 nM; in [1] it was 7.1 nM; in experiment [2] it was 4.14 nM; in experiment [8] it was 149 nM. Also, the Ratio Ki in experiment [7] is 1.7. In addition, in experiment [3], the Activity was 0%.
`COc1ccc(/C(C)=C/CN(C)Cc2ccccc2)cc1`: the Ki in experiment [6] is 197 nM; in [1] it was 155 nM; in [2], 5.25 nM; in experiment [8], 92 nM. In experiment [7], the Ratio Ki stood at 29.5. Also, in experiment [3], the Activity is 27%.
With `C/C(=C\CN1CCCCC1)c1ccccc1`, the Ratio Ki in [7] was 0.4. Moreover, the Ki in experiment [1] amounted to 191 nM; in [2], 459 nM. Also, the Activity is 0% in experiment [3], 0% in experiment [4] and 19% in [5].
As for `COc1cccc(/C(C)=C/CN(C)Cc2ccccc2)c1`, the Ki is 301 nM in experiment [6], 163 nM in experiment [1] and 10 nM in [2]. The Ratio Ki in experiment [7] came out at 16.3. In addition, the Activity in experiment [3] stood at 8%; in experiment [5], 49%.
In the case of `C/C(=C\CN1CCC(Cc2ccccc2)CC1)c1ccccc1`, the inhibition constant Ki in experiment [6] turned out to be 189 nM; in [1], 5.49 nM; in experiment [2], 1.07 nM; in experiment [8], 152 nM. For the same compound, the Ratio Ki in experiment [7] amounted to 5.1. Further, the Activity in [3] was 0%.
Turning to `C/C(=C\CN1CCOCC1)c1ccc2ccccc2c1`, the Ratio Ki in experiment [7] was 23.9. The figures for the Ki in experiment [1] and in experiment [2] were 229 nM and 9.6 nM, respectively. In addition, the Activity was 31% in experiment [3], 15% in [4] and 44% in experiment [5].
`COc1cccc(/C(C)=C/CN2CCOCC2)c1`: the Ki in [1] and in experiment [2] was > 1000 nM each time. Also, the figures for the Activity in [3], in experiment [4] and in experiment [5] were 20%, 10% and 46%, respectively.
Consider `C/C(=C\CN(C)Cc1ccccc1)c1ccc2ccccc2c1`, for which the Ratio Ki in experiment [7] was 111. This compound also displayed a Ki in experiment [1] of 873 nM.
Take `C/C(=C\CN1CCOCC1)c1ccccc1`: the Ki in experiment [1] and in experiment [2] was > 1000 nM in each case. For the same compound, the Activity in experiment [3] was determined as 19%; in [4], 3%; in experiment [5], 12%.
For `C/C(=C\CN(C)C)c1ccc2ccccc2c1`, the Ratio Ki in experiment [7] amounted to 7.5. This compound also registered a Ki in experiment [1] of 148 nM.
For `COc1ccc(/C(C)=C/CN(C)C)cc1`, the Ki is > 1000 nM in [1] and 806 nM in [2]. The Activity in experiment [3] is 0%; in experiment [4], 20%; in experiment [5] it was 10%.
Consider `C/C(=C\CN1CCC(Cc2ccccc2)CC1)c1ccc2ccccc2c1`, for which, in [7], the Ratio Ki amounted to 0.7. The values for the Ki in experiment [1] and in [2] were 16 nM and 23 nM, respectively. Also, the values for the Activity in [3], in [4] and in experiment [5] were 17%, 10% and 38%, respectively.
Take `C/C(=C\CN(C)Cc1ccccc1)c1ccc(-c2ccccc2)cc1`: in [7], the Ratio Ki turned out to be 12. In experiment [1], this compound registered a Ki of 75.7 nM.
For the compound `C/C(=C\CN(C)C)c1ccccc1`, the inhibition constant Ki in experiment [1] and in experiment [2] was > 1000 nM throughout. Also, the Activity in experiment [3], in [4] and in [5] was 0% in each case.
Take `C/C(=C\CN1CCC(Cc2ccccc2)CC1)c1ccc(-c2ccccc2)cc1`: the Ratio Ki in [7] stood at 2.6. For the same compound, the figures for the Ki in [1] and in [2] were 18 nM and 7.02 nM, respectively. Besides, the Activity in experiment [3] stood at 17%; in experiment [4], 10%; in experiment [5], 0%.
`C/C(=C\CN(C)C)c1ccc(-c2ccccc2)cc1`: the Ratio Ki in [7] came to 75.7. In experiment [1], this compound yielded a Ki of 106 nM.
On to `C/C(=C\CN1CCOCC1)c1ccc(-c2ccccc2)cc1`, for which the Ratio Ki in experiment [7] turned out to be 33.3. Moreover, the Ki in experiment [1] came to 386 nM; in experiment [2], 11.6 nM. The Activity was determined as 69% in [3], 10% in [4] and 52% in experiment [5].
On to `O=C(OCCN1CCOCC1)C1(c2ccccc2)CCCCC1`, for which the result in [9], in experiment [10] and in experiment [11] was inactive.
Regarding `COc1cccc(/C(C)=C/CN2CCCCC2)c1`, the Ratio Ki in [7] amounted to 3.2. Moreover, the Ki in experiment [1] was 294 nM; in [2], 91 nM. In addition, the Activity in experiment [3] was determined as 0%; in experiment [4], 22%; in experiment [5], 21%.
For the compound `COc1cccc(/C(C)=C/CN2CCC(Cc3ccccc3)CC2)c1`, the Ki in experiment [6] stood at 214 nM; in experiment [1], 5.8 nM; in experiment [2] it was 7.7 nM. Besides, the Ratio Ki in [7] was determined as 0.8. Besides, the Activity in experiment [3] and in [5] was 36% in each case.
